For one data set, the system named is mdx mice. Briefly: IF staining of DMD and Ub-DMD in QUA of mdx mice with PPMO23 exon skipping. The settings on record: PPMO23 15 mg/kg i.v. biweekly alone, or with AGR-H19 10 mg/kg s.q. every three days or Nifenazone 10 mg/kg i.p. daily; 4 to 24 weeks of age; n=5. Type of data set: in vivo, mouse. Summed up: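 Controls were male C57BL/10J mice on scramble RNA plus vehicle, and mdx mice on scramble. Quadriceps were immunostained for DMD and Ub-DMD, and intensity was scored as average intensity × percentage positive cells. Mean±SD, n=5/condition, one-way ANOVA.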

The target in the next data set is TRIM63 (Homo sapiens, UniProt Q969Q1). Briefly: Screen of small molecule inhibitors targeting TRIM63. Type of data set: biochemical. The note with it: library of 2027 bioactive compounds; Ub-DMD (Lys3584) antibody, OD450. The method in brief:
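The library screen measured DMD poly-ubiquitination by sandwich ELISA, with His6-TUBE capture and Ub-DMD (Lys3584) antibody detection read at OD450. Background-subtracted mean absorbance per compound was normalised to DMSO-treated samples and expressed as log2 fold change.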

Data set [1] relates to hiPS-SkMCs. Briefly: IF staining / IB of DMD and Ub-DMD. Type of data set: cell-based, human. The note with it: iPS-SkMCs and iPS-CMs derived from BMD patients; Nifenazone 10 μM, 72 hours. The method in brief: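 Skeletal muscle cells came from iPSCs reprogrammed from fibroblasts of a healthy donor (GM09503) and four BMD donors (GM04981, GM02298, GM05089, GM04569). iPSCs were kept feeder-free on Matrigel in mTeSR1. For IF, myoblasts on collagen I-coated coverslips grew to confluence, then spent 4 days in myotube medium before 4% paraformaldehyde fixation. IF intensity combined average staining and percentage of positive cells; n=5 independent experiments, two-way ANOVA. Immunoblots were repeated twice.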

Data set [2] relates to hiPS-SkMCs. In words: Immunoprecipitation and immunoblotting in hiPS-SkMCs. In kind it is cell-based, human. The note with it: IB; for Ub-DMD in K3584R mutant knockin BMD iPS-SkMCs: GM04981 K3584R.
The subject of data set [3] is Dmd C3333Y mice. In words: IF staining of DMD and Ub-DMD. In kind it is in vivo, mouse. The settings on record: Dmd C3333Y mice QUA, AGR mimics 10 mg/kg subQ every three days, Nifenazone 10 mg/kg i.p. daily, n=5. The method in brief: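 Quadriceps sections from Dmd WT and Dmd C3333Y mice on control or test mimics, vehicle, or daily i.p. drug were immunostained for DMD and Ub-DMD (Lys3584). Intensity was quantified from average staining intensity and percentage of positively stained cells. Mean±SD, n=5 animals/group, one-way ANOVA.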

Data set [4] has as its system Dmd C3333Y mice. In words: Forelimb grip strength test of treated Dmd C3333Y mice. The settings on record: AGR mimics 10 mg/kg subQ every three days, Nifenazone 10 mg/kg i.p. daily. Type of data set: in vivo, mouse.
For data set [5], the system named is Dmd C3333Y mice. In words: Fibrotic area in the heart of treated Dmd C3333Y mice. Type of data set: in vivo, mouse. The settings on record: 4 to 24 weeks of age, AGR mimics 10 mg/kg subQ every three days, Nifenazone 10 mg/kg i.p. daily, n=5. Summed up: (§1)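 Male and female Dmd WT and Dmd C3333Y mice were dosed from 4 weeks to 16 or 24 weeks of age. […] Groups were randomised by age and sex. Left ventricular values or cardiac fibrotic area percentage are reported as mean±SD, n=5/group, one-way ANOVA.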

For data set [6], the system named is Dmd C3333Y mice. In words: Echocardiography. Type of data set: in vivo, mouse. The note with it: 4 to 24 weeks of age, AGR mimics 10 mg/kg subQ every three days, Nifenazone 10 mg/kg i.p. daily, n=5. The method in brief: as §1
A short description of a further data set: Body weight measurement. In kind it is in vivo, mouse. The settings on record: Dmd C3333Y mice from 4 weeks of age; AGR mimics 10 mg/kg subQ every three days; Nifenazone 10 mg/kg i.p. daily. Summed up:
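Weighed weekly in male Dmd WT (scramble- or vehicle-treated) and Dmd C3333Y mice during dosing from 4 weeks of age, to 16 weeks for the i.p. drug arm. AGR-Scr and AGR-H19 mut served as control mimics. Mean±SD, n=5 mice/group, two-way ANOVA.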

The nature of another data set: Blood biochemistry. In kind it is in vivo, mouse. The note with it: Dmd C3333Y mice from 4 weeks of age; AGR mimics 10 mg/kg subQ every three days; Nifenazone 10 mg/kg i.p. daily.
The next data set has as its system indicated genes. In words: RT-qPCR of indicated genes and microRNAs. The settings on record: Dmd C3333Y QUA; 10 mg/kg subQ every three days.
Another data set in a line: Pharmacokinetics. The settings on record: biotin-labeled, 10 mg/kg single dose, wild type C57BL/6 mice, 3–72 hours; dot-blot, n=5 animals per time point. Type of data set: in vivo, mouse. Summed up:
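A single 10 mg/kg dose of biotinylated H19 mimic (i.p. or subQ) or AGR-H19 (subQ) was given to wild type C57BL/6 mice. Muscle, heart, liver, kidney and lung were taken at 3, 12, 24, 48 or 72 h. Small RNA was dot-blotted against a 2-fold standard series of 1 μg–1 pg and detected with streptavidin-HRP. Levels are given as ng/g tissue, with PK parameters from nonlinear regression. n=5/time point.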

Data set [7] is described as follows: Serum IGF1 and IGF2 concentration. Type of data set: in vivo, mouse. The settings on record: Dmd C3333Y mice; 10 mg/kg subQ every three days. The method in brief: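 Serum IGF1 and IGF2 were measured in Dmd WT and Dmd C3333Y mice under the treatment arms. AGR mimics were dosed from 4 weeks of age to 16 or 24 weeks. Mean±SD, n=5 mice/group, one-way ANOVA.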

Chain of TRIM63 (Q969Q1 whole entry): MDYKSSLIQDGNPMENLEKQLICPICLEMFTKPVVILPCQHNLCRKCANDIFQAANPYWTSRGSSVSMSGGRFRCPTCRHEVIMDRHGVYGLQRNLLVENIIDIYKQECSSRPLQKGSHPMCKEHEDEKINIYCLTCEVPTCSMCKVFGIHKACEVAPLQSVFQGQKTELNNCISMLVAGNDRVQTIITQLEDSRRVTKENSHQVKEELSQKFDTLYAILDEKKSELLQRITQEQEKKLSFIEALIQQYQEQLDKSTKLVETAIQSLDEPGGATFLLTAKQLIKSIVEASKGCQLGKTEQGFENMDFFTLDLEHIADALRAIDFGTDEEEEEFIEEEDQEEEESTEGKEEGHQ

As to RXRRBRRXRRBRXB [PPMO23], in the data set with mdx mice, the “Dystrophin protein in skeletal muscle of mdx mice” value (“Dystrophin protein … of mdx mice” for short) is “partially restored” and the “Ub-DMD (poly-Ub) in skeletal muscle of mdx mice” value (shortened to “Ub-DMD (poly-Ub)”) is “robust”.

`Cc1c(NC(=O)c2cccnc2)c(=O)n(-c2ccccc2)n1C` [Nifenazone]: the “Inhibition of the enzymatic activities of TRIM63 in vitro (screen)” value at TRIM63 was “effective inhibition”. In the data set on hiPS-SkMCs [1], the Dystrophin protein stability entry is “stabilized dystrophin” and the “Status of Ub-DMD (Lys3584)” value is given as “attenuated”. In addition, the “Ub-DMD in K3584R mutant knockin BMD iPS-SkMCs” value in the data set with hiPS-SkMCs [2] is “minimally affected”. Moreover, the “Ub-DMD in hiPS-SkMCs upon NIF treatment” value with hiPS-SkMCs [2] (vehicle or NIF) is given as “inhibited”. In the data set with Dmd C3333Y mice [3], the “Dystrophin level in skeletal muscle” value is “restored” and the “Ub-DMD level in skeletal muscle” value was “decreased”. Also, the Muscle strength entry in the data set on Dmd C3333Y mice [4] is reported as “significantly improved”. The “Fibrotic area in the heart” value with Dmd C3333Y mice [5] is recorded as “reduced”. In the data set on Dmd C3333Y mice [6], the “Heart function (left ventricular ejection fraction and fraction shortening)” value was “improved”. In addition, in the data set “Body weight measurement”, the Body weight result was “minimally affected”. Also, in “Blood biochemistry”, the “Liver or kidney function” value is “minimally affected”. Besides, in the data set with mdx mice, the “Dystrophin protein … of mdx mice” value is “significantly increased” and the “Ub-DMD (poly-Ub)” value was “reduced”.

With “N-terminal-ELTNEIPAELTNEIPA-Linker-5'-[2’-F-C][2’-F-U][2’-F-C][2’-F-U][2’-F-U][2’-F-U][2’-F-G][2’-F-U][2’-F-U][2’-F-U][2’-F-C][2’-F-U][2’-F-G][2’-F-A][2’-F-G][2’-F-C][2’-F-U][2’-F-U][2’-F-U][2’-F-C][2’-F-C][2’-F-U][2’-F-G][2’-F-U][2’-F-C][2’-F-U][2’-F-U][2’-F-U][2’-F-C][2’-F-C]-3' [AGR-H19]”, the “Ub-DMD in K3584R mutant knockin BMD iPS-SkMCs” value with hiPS-SkMCs [2] is “minimally affected”. Also, the “Expression status of microRNAs tested” value with indicated genes is recorded as “minimal effects”. Moreover, in “Pharmacokinetics”, the “Amount in skeletal and cardiac muscles after dosing” value was “substantial amount”. Also, in the data set with Dmd C3333Y mice [3], the “Dystrophin level in skeletal muscle” value is recorded as “elevated” and the “Ub-DMD level in skeletal muscle” value is reported as “reduced”. For the same compound, in the data set on Dmd C3333Y mice [4], the Muscle strength result is reported as “improved”. In the data set on Dmd C3333Y mice [5], the “Fibrotic area in the heart” value is recorded as “reduced”. The “Heart function (left ventricular ejection fraction and fraction shortening)” value with Dmd C3333Y mice [6] is “increased”. For the same compound, the Body weight entry in the data set “Body weight measurement” is “minimal effects”. The “Liver or kidney function” value in “Blood biochemistry” was “minimal effects”. In data set [7], the “Serum IGF1/IGF2” value is “minimal effects”. Besides, in the data set with mdx mice, the “Dystrophin protein … of mdx mice” value is “significantly increased” and the “Ub-DMD (poly-Ub)” value is given as “reduced”.
